pEC50, pIC50: −log10 of the molar value. Calls of active or inactive are those of the source. No cut-off for these calls is given here.
Key:
[1] = target: T1, GABA-A receptor; alpha-1/beta-3/gamma-2 (Homo sapiens, UniProt P14867+P18507+P28472); experiment: Positive allosteric modulation of GABAA alpha1beta3gamma2L in HEK cell plasma membrane assessed as increase in [3H]muscimol binding measured after 10 mins by liquid scintillation counting method; type: cell membranes
T1 sequence (P14867 whole entry): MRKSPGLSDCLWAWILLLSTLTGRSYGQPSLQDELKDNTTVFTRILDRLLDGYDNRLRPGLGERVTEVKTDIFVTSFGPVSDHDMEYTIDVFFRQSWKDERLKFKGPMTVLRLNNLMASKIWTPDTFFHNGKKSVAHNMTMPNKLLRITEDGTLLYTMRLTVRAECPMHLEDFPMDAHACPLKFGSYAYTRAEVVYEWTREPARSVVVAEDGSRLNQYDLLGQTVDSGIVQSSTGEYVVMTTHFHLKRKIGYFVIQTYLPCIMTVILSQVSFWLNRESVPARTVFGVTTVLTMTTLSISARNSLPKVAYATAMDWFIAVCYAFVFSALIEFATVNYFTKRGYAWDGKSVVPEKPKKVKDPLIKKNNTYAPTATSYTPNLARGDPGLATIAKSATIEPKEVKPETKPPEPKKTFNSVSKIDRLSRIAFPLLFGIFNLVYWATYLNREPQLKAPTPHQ
T1 sequence (P18507 whole entry): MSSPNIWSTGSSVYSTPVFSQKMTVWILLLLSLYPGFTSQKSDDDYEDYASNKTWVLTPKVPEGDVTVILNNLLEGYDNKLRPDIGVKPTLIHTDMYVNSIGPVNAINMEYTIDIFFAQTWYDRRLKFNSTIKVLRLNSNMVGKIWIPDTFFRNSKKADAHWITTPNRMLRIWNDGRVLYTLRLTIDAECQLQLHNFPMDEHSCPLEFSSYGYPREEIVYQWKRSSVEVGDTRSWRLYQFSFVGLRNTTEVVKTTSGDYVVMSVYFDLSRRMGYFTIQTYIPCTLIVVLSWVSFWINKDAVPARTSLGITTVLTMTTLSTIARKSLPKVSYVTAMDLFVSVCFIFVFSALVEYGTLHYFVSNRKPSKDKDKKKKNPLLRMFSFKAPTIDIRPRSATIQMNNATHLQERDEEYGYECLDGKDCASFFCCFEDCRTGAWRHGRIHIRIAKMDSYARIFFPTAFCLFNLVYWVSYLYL
T1 sequence (P28472 whole entry): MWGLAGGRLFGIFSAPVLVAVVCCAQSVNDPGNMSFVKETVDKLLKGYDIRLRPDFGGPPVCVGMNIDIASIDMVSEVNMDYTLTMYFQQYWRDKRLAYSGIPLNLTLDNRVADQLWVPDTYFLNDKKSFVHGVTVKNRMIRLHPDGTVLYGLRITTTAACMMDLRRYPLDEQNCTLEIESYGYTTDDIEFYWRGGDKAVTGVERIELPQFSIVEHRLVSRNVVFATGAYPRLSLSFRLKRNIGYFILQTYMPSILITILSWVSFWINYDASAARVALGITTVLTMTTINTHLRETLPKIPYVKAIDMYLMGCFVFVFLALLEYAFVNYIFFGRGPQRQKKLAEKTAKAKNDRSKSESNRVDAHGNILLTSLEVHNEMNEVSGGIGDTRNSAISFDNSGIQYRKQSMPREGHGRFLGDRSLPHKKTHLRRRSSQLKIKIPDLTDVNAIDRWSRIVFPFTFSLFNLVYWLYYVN
How it was run: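 HEK293 membranes (100 μg protein) from tetracycline-inducible cells expressing FLAG-tagged human receptors. Incubated 10 min with 2 nM [3H]muscimol (final) and modulator in 10 mM phosphate, 200 mM KCl, 1 mM EDTA, pH 7.4. Filtered on PEI-treated GF/B filters and washed twice with cold buffer. EC50 from fitting a logistic equation (Eqn 1) to pooled concentration-response points from independent experiments.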

[2] = tested on: Xenopus laevis; experiment: Anesthetic activity in Xenopus laevis tadpoles assessed as increase in loss of righting reflex incubated for 30 to 60 mins; type: functional, organism-based
[3] = tested on: Oocyte; experiment: Positive allosteric modulation of GABAA alpha1beta3gamma2L S270I mutant (unknown origin) expressed in Xenopus laevis oocytes assessed as increase in GABA-induced current at 8 uM by two microelectrode voltage-clamp electrophysiology; type: cell-based; conditions: Homo sapiens
[4] = tested on: Oocyte; experiment: Positive allosteric modulation of GABAA alpha1beta3gamma2L S280W mutant (unknown origin) expressed in Xenopus laevis oocytes assessed as increase in GABA-induced current at 8 uM by two microelectrode voltage-clamp electrophysiology; type: cell-based; conditions: Homo sapiens
[5] = tested on: Oocyte; experiment: Positive allosteric modulation of GABAA alpha1beta3gamma2L I242W mutant (unknown origin) expressed in Xenopus laevis oocytes assessed as increase in GABA-induced current at 8 uM by two microelectrode voltage-clamp electrophysiology; type: cell-based; conditions: Homo sapiens, filed as positive allosteric modulator
[6] = tested on: Oocyte; experiment: Positive allosteric modulation of GABAA alpha1beta3gamma2L M227W mutant (unknown origin) expressed in Xenopus laevis oocytes assessed as increase in GABA-induced current at 8 uM by two microelectrode voltage-clamp electrophysiology; type: cell-based; conditions: Homo sapiens, filed as positive allosteric modulator
[7] = tested on: Oocyte; type: cell-based; conditions: Homo sapiens, filed as positive allosteric modulator, dose 8.0 µM
[8] = target: T1, GABA-A receptor; alpha-1/beta-3/gamma-2; experiment: Inhibition of [3H]R-mTFD-MPAB labelling of GABAA alpha1beta3gamma2L (unknown origin) expressed in Xenopus laevis oocytes assessed as reduction in photoincorporation at M227 residues of beta3 subunit measured after 30 mins in presence of GABA by liquid scintillation counting method; type: cell-based
[9] = Toxicity in Xenopus laevis tadpoles
[10] = target: T1, GABA-A receptor; alpha-1/beta-3/gamma-2; experiment: Positive allosteric modulation of GABAA alpha1beta3gamma2L (unknown origin) expressed in Xenopus laevis oocytes assessed as increase in GABA-induced current by two microelectrode voltage-clamp electrophysiology; type: cell-based, Oocyte
How it was run: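 Human subunit mRNA (0.5–1 ng, α:β:γ 1:1:5) injected into Xenopus oocytes, recorded about 24 h later. Two-electrode voltage clamp at −50 mV, room temperature, ND96 pH 7.6.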

[11] = target: T2, GABA-A receptor alpha-1/beta-3 (Homo sapiens, UniProt P14867+P28472); experiment: Positive allosteric modulation of GABAA alpha1beta3 in HEK cell plasma membrane assessed as increase in [3H]muscimol binding measured after 10 mins by liquid scintillation counting method; type: cell membranes
T2 sequence (P14867 whole entry): T1 sequence (P14867 whole entry)
T2 sequence (P28472 whole entry): T1 sequence (P28472 whole entry)
How it was run: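 Native membranes from tetracycline-inducible HEK293 cells expressing FLAG-tagged human receptors (100 μg protein), [3H]muscimol 2 nM final, plus modulator in 10 mM phosphate, 200 mM KCl, 1 mM EDTA, pH 7.4; 10 min incubation, filtration on PEI-treated GF/B filters, two cold washes. Concentration-response curves from independent experiments fitted to a Hill equation for EC50 and nH.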

[12] = target: T1, GABA-A receptor; alpha-1/beta-3/gamma-2; experiment: Inhibition of [3H]pTFD-di-iPr-BnOH labelling of GABAA alpha1beta3gamma2L (unknown origin) expressed in Xenopus laevis oocytes assessed as reduction in photoincorporation at beta subunit measured after 30 mins in presence of GABA by liquid scintillation counting method; type: cell-based
[13] = target: T1, GABA-A receptor; alpha-1/beta-3/gamma-2; experiment: Inhibition of [3H]azietomidate labelling of GABAA alpha1beta3gamma2L (unknown origin) expressed in Xenopus laevis oocytes assessed as reduction in photoincorporation at M236 residues of alpha1 subunit measured after 30 mins in presence of GABA by liquid scintillation counting method; type: cell-based, Oocyte

Compound | pEC50 [1] | pEC50 [2] | Activity [3] | Activity [4] | Activity [5] | Activity [6] | Activity [7] | pIC50 [8] | LC50 [9] | pEC50 [10] | pEC50 [11] | pIC50 [12] | pIC50 [13]
OCc1ccccc1 [BENZYL ALCOHOL] | < 1.30 | 2.70 |  |  |  |  |  |  |  |  |  |  | 
C=CCC1(c2cccc(C3(C(F)(F)F)N=N3)c2)C(=O)NC(=O)N(C)C1=O (stereo not drawn) |  |  | inactive | inactive | Active | Active | Active |  |  |  |  |  | 
CC(C)c1cc(C2(C(F)(F)F)N=N2)cc(C(C)C)c1CO | 5.13 | 5.60 |  |  |  |  |  | 4.59 | 3.6 µM | 5.00 | 5.54 | 4.74 | 3.34
CC(C)c1cccc(C(C)C)c1CO | 4.40 | 4.80 |  |  |  |  |  | 3.61 |  |  |  |  | 4.04
CC(C)c1cccc(C(C)C)c1O [PROPOFOL] | 5.27 | 6.20 |  |  |  |  |  | 4.36 |  |  |  | 4.49 | 5.10
OCc1ccc(C2(C(F)(F)F)N=N2)cc1 | 3.15 | 4.55 |  |  |  |  |  | 3.33 |  |  |  |  | 3.52

Reference: ChEMBL document CHEMBL4680248 (Eur J Med Chem, 2020)
